How the values were obtained:
HOP-62 [1] = assay: Percent growth inhibition against human lung HOP-62 cell lines at the concentration of 10E-5; type: functional
SiHa [2] = assay: Percent growth inhibition against human cervix SiHa cell lines at the concentration of 10E-5; type: functional
Calf thymus DNA [3] = assay: Thermal denaturation of calf thymus DNA at 18 hr at 37 degree C; type: nucleic-acid assay; conditions: Bos taurus
Summary of the method: (§1)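 Calf thymus DNA at 100 μM with ligand at 20 μM (1:5 [PBD]/[DNA] molar ratio), in 10 mM sodium phosphate plus 1 mM EDTA, pH 7.00 ± 0.01. Samples were incubated at 37 °C for 0 h or 18 h before thermal melting. The value is the induced ΔTm against DNA alone, whose Tm is the mean of 10 separate determinations.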

SiHa [4] = assay: Percent growth inhibition against human cervix SiHa cell lines at the concentration of 10E-4; type: functional
Calf thymus DNA [5] = assay: Thermal denaturation of calf thymus DNA at 0 h at 37 degree C; type: nucleic-acid assay; conditions: Bos taurus; summary of the method: as §1
A549 [6] = assay: Percent growth inhibition against human lung A-549 cell lines at the concentration of 10E-5; type: functional
HCT-15 [7] = assay: Percent growth inhibition against human colon HCT-15 cell lines at the concentration of 10E-6; type: functional
HT-29 [8] = assay: Percent growth inhibition against human colon HT-29 cell lines at the concentration of 10E-4; type: functional
A549 [9] = assay: Percent growth inhibition against human lung A-549 cell lines at the concentration of 10E-4; type: functional
HCT-15 [10] = assay: Percent growth inhibition against human colon HCT-15 cell lines at the concentration of 10E-5; type: functional
A549 [11] = assay: Percent growth inhibition against human lung A-549 cell lines at the concentration of 10E-6; type: functional
SiHa [12] = assay: Percent growth inhibition against human cervix SiHa cell lines at the concentration of 10E-6; type: functional
HT-29 [13] = assay: Percent growth inhibition against human colon HT-29 cell lines at the concentration of 10E-5; type: functional
HT-29 [14] = assay: Percent growth Inhibition against human colon HT-29 cell lines at the concentration of 10E-6; type: functional
HOP-62 [15] = assay: Percent growth inhibition against human lung HOP-62 cell lines at the concentration of 10E-6; type: functional
Calf thymus DNA [16] = assay: Thermal denaturation of calf thymus DNA at 37 degree C; type: nucleic-acid assay; conditions: Bos taurus; summary of the method: as §1
L1210 = assay: In vitro cytotoxicity against mouse leukemia L1210 cell lines; type: functional, cell-based

Row | Compound | Inhibition (HOP-62 [1]) | Inhibition (SiHa [2]) | ΔTm (Calf thymus DNA [3]) | Inhibition (SiHa [4]) | ΔTm (Calf thymus DNA [5]) | Inhibition (A549 [6]) | Inhibition (HCT-15 [7]) | Inhibition (HT-29 [8]) | Inhibition (A549 [9]) | Inhibition (HCT-15 [10]) | Inhibition (A549 [11]) | Inhibition (SiHa [12]) | Inhibition (HT-29 [13]) | Inhibition (HT-29 [14]) | Inhibition (HOP-62 [15]) | ΔTm (Calf thymus DNA [16]) | IC50 (L1210)
1 | COc1cc2c(cc1OCCCC(=O)Nc1cccc3c1C(=O)c1ccccc1C3=O)N=C[C@@H]1CCCN1C2=O | 90% | 52% | 9.1 °C | 57% | 8.9 °C | 27% | 59% | 93% | 93% | 66% | 47% | 41% | 86% | 68% | 74% | – | –
2 | COc1cc2c(cc1O)N=C[C@@H]1CCCN1C2=O | – | – | – | – | 0.3 °C | – | – | – | – | – | – | – | – | – | – | – | –
3 | COc1cc2c(cc1OCCCCC(=O)Nc1cccc3c1C(=O)c1ccccc1C3=O)N=C[C@@H]1CCCN1C2=O | 97% | 49% | 5.2 °C | 73% | 5.1 °C | 10% | 61% | 93% | 93% | 82% | 56% | 40% | 87% | 73% | 73% | – | –
4 | O=C1c2c(O)ccc(O)c2C(=O)c2c(NCCNCCO)ccc(NCCNCCO)c21 [MITOXANTRONE] | – | – | – | – | – | – | – | – | – | – | – | – | – | – | – | 15.9 °C | 100 nM
